Experimental data reported in PubChem BioAssay AID624097 (The Scripps Research Institute Molecular Screening Center, 2012).
Several values for one entry are separate records, joined by “and”; a condition that tells them apart may be missing. Identical values can stand only once. Activity calls are given as the source filed them.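 Rule for the calls: active = lowest compound dose that cuts the imipenem minimum inhibitory concentration fourfold is 10 µM or below; inactive = that dose above 10 µM or never reached.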

Tests used:
[1] = system: E. coli BL21 IMP-1, imipenem synergy, OD590, 18 h; assay: imipenem potentiation in IMP-1-expressing E. coli, late-stage follow-up, VIM-2 MBL inhibitor project, E. coli BL21, powder samples (AID 624097)
Method in brief: (§1)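 Material: E. coli BL21 carrying IMP-1; dosing: two-fold compound × imipenem checkerboard; timing: bacterial growth at least 18 h, 37 °C, aerobic; measured by: turbidity by absorbance at 590 nm, MIC per CLSI; also added: imipenem in two-fold dilution series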

[2] = as above; settings: E. coli BL21 IMP-1, imipenem synergy, OD590, 18 h; measured here: max imipenem fold potentiation; stronger effect = higher value
Method in brief: as §1

| SMILES | MIC [1] | fold potentiation [2] |
| --- | --- | --- |
| CC(C)(C)OC(=O)N1CCN(NC(=O)CN2C(=O)/C(=C/c3c(Cl)ccc(Cl)c3Cl)SC2=S)CC1 | 3.12 µM |  |
| O=C(CN1C(=O)/C(=C/c2c(Cl)ccc(Cl)c2Cl)SC1=S)NN1CCNCC1 | 25 µM (inactive) |  |
| CN1CCN(NC(=O)CN2C(=O)/C(=C/c3c(Cl)cccc3Cl)SC2=S)CC1 | 25 µM (inactive) and 3.12 µM |  |
| CN1CCN(NC(=O)CN2C(=O)/C(=C/c3c(Cl)ccc(Cl)c3Cl)SC2=S)CC1 | 0.781 µM and 1.56 µM |  |
| CN1CCN(C(=O)CN2C(=O)/C(=C/c3c(Cl)ccc(Cl)c3Cl)SC2=S)CC1 | 0.781 µM | 8 |
| O=C(CN1C(=O)/C(=C/c2c(Cl)ccc(Cl)c2Cl)SC1=S)NCc1ccccn1 | 0.781 µM |  |
